Drawing on ChEMBL document CHEMBL4138058, “Design and synthesis of novel selective estrogen receptor degradation inducers based on the diphenylheptane skeleton” (Medchemcomm, 2017), this text covers Activity and IC50 for one molecule.

Structures are written as SMILES.

Format in all cases: cell-based
Data set [1] concerns the target T1, Estrogen receptor (Homo sapiens) (UniProt P03372).
T1 sequence (whole entry): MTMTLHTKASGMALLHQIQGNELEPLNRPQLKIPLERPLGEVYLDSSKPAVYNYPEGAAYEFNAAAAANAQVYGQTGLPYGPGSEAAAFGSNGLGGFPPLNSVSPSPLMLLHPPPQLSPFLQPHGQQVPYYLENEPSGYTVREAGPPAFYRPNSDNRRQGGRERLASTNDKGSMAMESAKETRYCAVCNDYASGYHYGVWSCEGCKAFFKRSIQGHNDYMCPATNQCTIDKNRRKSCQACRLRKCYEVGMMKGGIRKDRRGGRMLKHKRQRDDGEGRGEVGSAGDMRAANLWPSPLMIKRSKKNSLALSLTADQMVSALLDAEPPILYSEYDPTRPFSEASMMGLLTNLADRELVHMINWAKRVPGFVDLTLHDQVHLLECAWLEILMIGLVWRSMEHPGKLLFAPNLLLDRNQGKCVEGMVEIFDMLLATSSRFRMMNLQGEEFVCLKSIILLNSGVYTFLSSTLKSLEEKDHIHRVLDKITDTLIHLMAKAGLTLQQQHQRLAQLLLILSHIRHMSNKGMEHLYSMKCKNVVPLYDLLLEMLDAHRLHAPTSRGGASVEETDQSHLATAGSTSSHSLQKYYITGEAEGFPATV
Kind of data set: Downregulation of ERalpha expression in human MCF7 cells at 1 uM after 6 hrs by Western blot method relative to beta-actin. In outline: (§1)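 MCF-7 cells kept in DMEM with 10% FBS, kanamycin and 10 μg/mL insulin, then exposed to compounds for 6 h. Lysates made in SDS buffer (0.1 M Tris-HCl pH 8.0, 10% glycerol, 1% SDS), boiled, BCA-normalized and run on SDS-PAGE. Blots probed with anti-ERα, AR, AhR or VDR and β-actin or lamin B. Chemiluminescence quantified as target/loading-protein ratio; means ± S.E., n=3.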
For orientation: A western blot detects proteins with antibodies after separation by electrophoresis.

Data set [2] addresses T1, Estrogen receptor (Homo sapiens). Kind of data set: Downregulation of ERalpha expression in human MCF7 cells at 3 uM after 6 hrs in presence of proteasome inhibitor MG132 by Western blot method relative to lamin B. In a few lines:
as §1

Data set [3] addresses T2, Aryl hydrocarbon receptor (Homo sapiens, UniProt P35869).
T2 sequence (P35869 whole entry): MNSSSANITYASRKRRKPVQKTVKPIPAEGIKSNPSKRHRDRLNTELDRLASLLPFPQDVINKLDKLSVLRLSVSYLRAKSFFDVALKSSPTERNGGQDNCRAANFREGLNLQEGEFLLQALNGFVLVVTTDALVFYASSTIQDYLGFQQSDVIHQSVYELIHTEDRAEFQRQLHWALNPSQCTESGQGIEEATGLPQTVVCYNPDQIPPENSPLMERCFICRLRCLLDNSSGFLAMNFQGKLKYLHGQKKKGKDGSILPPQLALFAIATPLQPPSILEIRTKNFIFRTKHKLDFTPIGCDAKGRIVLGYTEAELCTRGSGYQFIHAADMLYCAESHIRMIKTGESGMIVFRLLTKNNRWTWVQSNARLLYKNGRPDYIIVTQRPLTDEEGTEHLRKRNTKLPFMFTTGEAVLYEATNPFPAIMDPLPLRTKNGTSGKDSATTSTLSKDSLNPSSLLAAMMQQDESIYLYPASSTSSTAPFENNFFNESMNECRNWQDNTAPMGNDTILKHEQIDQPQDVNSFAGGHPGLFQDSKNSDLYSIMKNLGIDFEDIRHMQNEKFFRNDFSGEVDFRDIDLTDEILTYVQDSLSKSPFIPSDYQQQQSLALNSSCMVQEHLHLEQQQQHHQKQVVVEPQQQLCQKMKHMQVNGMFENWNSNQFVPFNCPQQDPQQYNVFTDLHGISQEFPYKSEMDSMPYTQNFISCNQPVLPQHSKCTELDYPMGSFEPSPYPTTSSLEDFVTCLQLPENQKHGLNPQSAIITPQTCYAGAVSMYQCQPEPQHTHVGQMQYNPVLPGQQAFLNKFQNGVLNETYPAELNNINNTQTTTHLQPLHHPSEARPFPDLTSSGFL
Kind of data set: Downregulation of AhR expression in human MCF7 cells at 3 uM after 6 hrs in presence of proteasome inhibitor MG132 by Western blot method relative to lamin B. Conditions: mcf7, 6 h. In outline:
as §1

The target of data set [4] is T2, Aryl hydrocarbon receptor. The data set is described as follows: Downregulation of AhR expression in human MCF7 cells at 1 uM after 6 hrs by Western blot method relative to lamin B. Conditions: mcf7, 6 h. In a few lines:
as §1

Data set [5] addresses T2, Aryl hydrocarbon receptor. The data set is described as follows: Downregulation of AhR expression in human MCF7 cells at 10 uM after 6 hrs in presence of proteasome inhibitor MG132 by Western blot method relative to lamin B. Conditions: mcf7, 6 h. In a few lines: as §1
Data set [6] deals with T1, Estrogen receptor (Homo sapiens). Kind of data set: Downregulation of ERalpha expression in human MCF7 cells at 3 uM after 6 hrs by Western blot method relative to lamin B. In a few lines: as §1
In another data set the target is T3, Estrogen receptor (Homo sapiens, UniProt P03372).
T3 sequence (P03372 whole entry): T1 sequence (whole entry)
The data set is described as follows: Antagonist activity at GAL4-fused human ERalpha LBD expressed in HEK293 cells assessed as inhibition of 17beta-estradiol-induced transcriptional activation after 16 to 20 hrs by luciferase reporter gene assay. In outline: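 HEK293 cells grown in phenol red-free DMEM with 10% FBS at 37 °C, 5% CO2. Calcium phosphate co-transfection with GAL4-hERα LBD plasmid, MH100x4-tk-luciferase reporter and β-galactosidase normalization plasmid. Compounds added 8 h post-transfection with 0.3 nM 17β-estradiol; harvested 16–20 h later. Luciferase normalized to β-galactosidase; means of triplicate assays.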
A general note: In a reporter assay the amount or activity of a reporter protein is the signal.

The target in data set [7] is T4, Vitamin D3 receptor (Homo sapiens) (UniProt P11473).
T4 sequence (whole entry): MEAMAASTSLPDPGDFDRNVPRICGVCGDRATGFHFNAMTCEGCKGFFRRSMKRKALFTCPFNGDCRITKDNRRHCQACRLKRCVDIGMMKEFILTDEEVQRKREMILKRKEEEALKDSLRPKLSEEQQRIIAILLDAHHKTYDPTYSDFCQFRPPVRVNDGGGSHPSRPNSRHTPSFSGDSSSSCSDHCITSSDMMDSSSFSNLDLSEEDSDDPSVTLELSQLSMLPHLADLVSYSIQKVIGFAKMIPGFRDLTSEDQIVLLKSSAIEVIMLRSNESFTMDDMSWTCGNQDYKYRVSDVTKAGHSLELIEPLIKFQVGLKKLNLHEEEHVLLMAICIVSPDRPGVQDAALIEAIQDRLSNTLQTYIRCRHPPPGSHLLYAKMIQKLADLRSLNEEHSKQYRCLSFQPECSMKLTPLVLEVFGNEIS
Kind of data set: Downregulation of VDR expression in human MCF7 cells at 10 uM after 6 hrs by Western blot method relative to lamin B. In outline:
as §1

Data set [8] concerns the target T2, Aryl hydrocarbon receptor. Kind of data set: Downregulation of AhR expression in human MCF7 cells at 10 uM after 6 hrs by Western blot method relative to lamin B. Particulars: mcf7, 6 h. In outline: as §1
The target in data set [9] is T4, Vitamin D3 receptor (Homo sapiens). Kind of data set: Downregulation of VDR expression in human MCF7 cells at 1 uM after 6 hrs by Western blot method relative to lamin B. In outline:
as §1

Data set [10] deals with T1, Estrogen receptor (Homo sapiens). The data set is described as follows: Downregulation of ERalpha expression in human MCF7 cells at 1 uM after 6 hrs in presence of proteasome inhibitor MG132 by Western blot method relative to lamin B. In outline: as §1
The target in data set [11] is T4, Vitamin D3 receptor (Homo sapiens). Kind of data set: Downregulation of VDR expression in human MCF7 cells at 3 uM after 6 hrs in presence of proteasome inhibitor MG132 by Western blot method relative to lamin B. In a few lines: as §1

A word on the IC50: it is the point on the concentration scale where inhibition reaches its midpoint. With `CCCCCCCCCCNCCOc1ccc(C(CCC)(CCC)c2ccc(O)c(C)c2)cc1C`, the Activity was 76% in data set [1]; 101% in data set [2]; 99% in [3]; 87% in [4]; 107% in data set [5]; 47 to 59% in [6]. In addition, the Activity in data set [7] is 80%; in [8], 81%; in data set [9], 100%; in data set [10], 117%; in data set [11], 83%. For the same molecule, on Estrogen receptor, the IC50 was determined as 45 nM.
